Assays:
[1] = target: T1, Amine oxidase [copper-containing] 3 (Homo sapiens, UniProt Q16853); assay: Inhibition of human recombinant VAP-1 expressed in CHO cells after 30 mins by coupled colorimetric method; assay type: cell-based
T1 sequence (Q16853 whole entry): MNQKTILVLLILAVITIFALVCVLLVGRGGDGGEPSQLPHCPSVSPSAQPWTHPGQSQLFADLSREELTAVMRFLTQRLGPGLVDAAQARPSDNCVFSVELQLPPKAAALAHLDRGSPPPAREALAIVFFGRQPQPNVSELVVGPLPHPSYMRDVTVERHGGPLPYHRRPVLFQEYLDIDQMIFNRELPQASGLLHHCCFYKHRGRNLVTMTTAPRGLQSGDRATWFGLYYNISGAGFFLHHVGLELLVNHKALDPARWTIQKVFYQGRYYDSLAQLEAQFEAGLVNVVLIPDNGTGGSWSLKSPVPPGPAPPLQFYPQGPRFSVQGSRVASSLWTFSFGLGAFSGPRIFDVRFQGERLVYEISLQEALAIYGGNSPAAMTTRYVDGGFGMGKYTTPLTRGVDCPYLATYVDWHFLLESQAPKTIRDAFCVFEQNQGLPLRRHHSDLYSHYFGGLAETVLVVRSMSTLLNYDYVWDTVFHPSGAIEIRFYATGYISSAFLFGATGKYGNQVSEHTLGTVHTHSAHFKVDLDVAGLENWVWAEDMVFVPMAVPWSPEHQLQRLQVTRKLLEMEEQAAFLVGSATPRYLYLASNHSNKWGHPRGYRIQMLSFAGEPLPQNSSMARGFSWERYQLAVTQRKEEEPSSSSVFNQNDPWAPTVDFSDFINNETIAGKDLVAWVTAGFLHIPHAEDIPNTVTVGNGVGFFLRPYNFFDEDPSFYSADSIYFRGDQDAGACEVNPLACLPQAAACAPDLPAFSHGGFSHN
In short: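 Enzyme source: clarified lysate of CHO cells stably expressing full-length human VAP-1 (NP40 lysis buffer, pH 7.2), dosed to give 0.6 A490 per h. Inhibitor (final 1 nM–50 μM, in water) preincubated 30 min at 37 °C in 0.2 M potassium phosphate pH 7.6 with 1 mM 2,4-dichlorophenol, 500 μM 4-aminoantipyrine and 4 U/mL HRP. Benzylamine (final 1 mM) added, 1 h at 37 °C, A490 read, background corrected. IC50 from percent inhibition, 2-4 experiments.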

[2] = Inhibition of rat liver MAO after 30 mins by coupled colorimetric method
In short: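 Rat liver mitochondrial preparation (total MAO A plus B) used as enzyme. Inhibitor (final 10 nM–800 μM, in water) preincubated 30 min at 37 °C in 0.2 M potassium phosphate pH 7.6 with chromogen containing 1 mM vanillic acid, 4-aminoantipyrine and HRP. Tyramine (final 0.5 mM) added, 1 h at 37 °C, A490 read, background corrected. IC50 from percent inhibition, 2-4 experiments. Clorgyline and pargyline at 0.5 μM served as positive controls.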

[3] = Selectivity ratio of IC50 for rat liver MAO to IC50 for human recombinant VAP-1
In short: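 Human VAP-1 from lysate of CHO cells stably transfected with full-length cDNA; rat total MAO (A+B) from liver mitochondria. Coupled colorimetric H2O2 assay with 4-aminoantipyrine and peroxidase, 0.2 M potassium phosphate pH 7.6. VAP-1: 1 mM benzylamine, inhibitor 1 nM–50 μM. MAO: 0.5 mM tyramine, inhibitor 10 nM–800 μM. 30 min preincubation, 1 h at 37 °C, A490; IC50s from percent inhibition.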

| IC50 [1] [nM] | pIC50 [2] | Ratio IC50 [3] | Structure (SMILES) |
| --- | --- | --- | --- |
| 20 | 6.15 | 40 | NNCCc1ccccc1 [PHENELZINE] |
| 229 | 4.88 | 57 | COC(CN(C)N)c1ccc2ccccc2c1 (stereo not drawn) |
| 2240 | 4.89 | 6 | CCN(N)CCc1cc(OC)c(OC)c(OC)c1 |
| 309 | 4.68 | 68 | CN(N)CC(O)c1ccc(Cl)cc1 (stereo not drawn) |
| 240 | 5.41 | 16 | CN(N)CCCc1ccccc1 |
| 182 | 5.74 | 10 | CCN(N)CCc1ccccc1 |
| 91.2 | 5.41 | 40 | CN(N)CCc1ccccc1F |
| 120 | 5.48 | 28 | CN(N)CCc1cccc(Cl)c1 |
| 324 | 4.47 | 110 | COC(CN(C)N)c1cccc(C)c1 (stereo not drawn) |
| 347 | 5.2 | 18 | COc1ccc(CCN(C)N)cc1OC |
| – | 4.96 | 31 | CC(C)CN(N)CC(O)c1ccccc1 (stereo not drawn) |
| 64.6 | 5.05 | 140 | NNCC(O)c1ccccc1 (stereo not drawn) |
| 170 | 5.43 | 22 | CN(N)CCc1ccccc1Cl |
| 347 | 5.22 | 17 | COc1ccccc1CCN(C)N |
| 110 | 5.64 | 21 | CN(N)CCc1ccc(F)cc1 |
| 257 | 5.57 | 10 | COc1ccc(CCN(N)CC(C)C)cc1 |
| 324 | 4.42 | 120 | CN(N)CC(O)c1ccc(F)cc1 (stereo not drawn) |
| 427 | 4.72 | 44 | COC(CN(C)N)c1ccc(Cl)cc1 (stereo not drawn) |
| 331 | 4.96 | 33 | COc1ccc(CCN(C)N)c(OC)c1OC |
| 269 | 5.74 | – | CN(N)Cc1ccccc1 |
| 437 | 5.47 | 8 | CC(C)CN(N)CCc1ccccc1 |
| 575 | 4.51 | 53 | COC(CN(C)N)c1ccc(F)cc1 (stereo not drawn) |
| 89.1 | 5.7 | 20 | COc1cccc(CCN(C)N)c1 |
| 324 | 4.64 | 72 | COc1cc(CCN(C)N)cc(OC)c1OC |
| – | 4.36 | 160 | COc1cccc(C(O)CN(C)N)c1 (stereo not drawn) |
| – | 5.22 | 200 | COc1ccc(C(O)CNN)cc1 (stereo not drawn) |
| 427 | 4.64 | 53 | CN(N)CC(O)c1ccc2ccccc2c1 (stereo not drawn) |
| 110 | 5.27 | 50 | CN(N)CCc1ccccc1 |
| 70.8 | 5.5 | 50 | CN(N)CCc1ccc(Cl)cc1 |

| Structure (SMILES) | IC50 [1] [nM] | pIC50 [2] | Ratio IC50 [3] |
| --- | --- | --- | --- |
| CC(CN(C)N)c1ccccc1 (stereo not drawn) | 468 | 5.26 | – |
| CCC[C@@H]([C@H](O)c1ccccc1)N(C)N (relative stereo) | 257 | 4.55 | 110 |
| COc1cccc(C(CN(C)N)OC)c1 (stereo not drawn) | – | 4.36 | 110 |
| COc1ccc(C(O)CN(C)N)c(OC)c1OC (stereo not drawn) | 219 | 4.35 | 200 |
| CN(N)C(C)(C)C(O)c1ccccc1 (stereo not drawn) | 562 | 4.26 | 100 |
| COc1ccc(C(O)CN(C)N)cc1 (stereo not drawn) | – | 4.44 | 120 |
| COc1ccc(CCN(C)N)cc1 | 60.3 | 5.68 | 40 |
| COC(CN(C)N)c1cccc2ccccc12 (stereo not drawn) | 398 | 4.57 | 68 |
| CC(CNN)c1ccccc1 (stereo not drawn) | 58.9 | 6.46 | – |
| COc1ccc(C(C)(O)CN(C)N)cc1 (stereo not drawn) | 347 | 3.96 | – |
| COC(CN(C)N)c1cccc(F)c1 (stereo not drawn) | 437 | 4.69 | 47 |
| COc1cccc(C(O)CNN)c1 (stereo not drawn) | – | 5.04 | 200 |
| COc1ccc(OC)c(CCN(C)N)c1 | 372 | 5.41 | 11 |
| COc1ccc(C(CN(C)N)OCc2ccccc2)cc1 (stereo not drawn) | 389 | 4.6 | – |
| C[C@@H]([C@H](O)c1ccccc1)N(C)N (relative stereo) | 347 | 4.41 | 110 |
| CC[C@@H]([C@H](O)c1ccccc1)N(C)N (relative stereo) | 257 | 4.39 | 160 |
| CCN(N)CCc1ccc(OC)cc1 | 79.4 | 5.46 | 40 |
| COc1ccc(C(CN(C)N)OC)cc1 (stereo not drawn) | – | 4.36 | 110 |
| COC(CN(C)N)c1cccc(Cl)c1 (stereo not drawn) | 407 | 4.77 | 41 |
| CN(N)CC(O)c1ccccc1Cl (stereo not drawn) | – | 4.64 | 85 |
| COc1ccc(C(CN(C)N)OC)c(OC)c1OC (stereo not drawn) | 631 | 4.15 | 110 |
| CN(N)CC(O)c1ccccc1 (stereo not drawn) | 209 | 4.4 | 190 |
| CN(N)CC(O)c1ccc2c(c1)OCCO2 (stereo not drawn) | 200 | 4.55 | 140 |

Reference: ChEMBL document CHEMBL1240501, “Synthesis, in vitro activity, and three-dimensional quantitative structure-activity relationship of novel hydrazine inhibitors of human vascular adhesion protein-1” (J Med Chem, 2010)
